Measurements published in ChEMBL document CHEMBL1147494, “Differentiation of in vitro transcriptional repression and activation profiles of selective glucocorticoid modulators” (Bioorg Med Chem Lett, 2004).

Experiments:
[1] = target: T1, Progesterone receptor (Homo sapiens) (UniProt P06401); test: In vitro binding affinity against progesterone receptor
T1 sequence (whole entry): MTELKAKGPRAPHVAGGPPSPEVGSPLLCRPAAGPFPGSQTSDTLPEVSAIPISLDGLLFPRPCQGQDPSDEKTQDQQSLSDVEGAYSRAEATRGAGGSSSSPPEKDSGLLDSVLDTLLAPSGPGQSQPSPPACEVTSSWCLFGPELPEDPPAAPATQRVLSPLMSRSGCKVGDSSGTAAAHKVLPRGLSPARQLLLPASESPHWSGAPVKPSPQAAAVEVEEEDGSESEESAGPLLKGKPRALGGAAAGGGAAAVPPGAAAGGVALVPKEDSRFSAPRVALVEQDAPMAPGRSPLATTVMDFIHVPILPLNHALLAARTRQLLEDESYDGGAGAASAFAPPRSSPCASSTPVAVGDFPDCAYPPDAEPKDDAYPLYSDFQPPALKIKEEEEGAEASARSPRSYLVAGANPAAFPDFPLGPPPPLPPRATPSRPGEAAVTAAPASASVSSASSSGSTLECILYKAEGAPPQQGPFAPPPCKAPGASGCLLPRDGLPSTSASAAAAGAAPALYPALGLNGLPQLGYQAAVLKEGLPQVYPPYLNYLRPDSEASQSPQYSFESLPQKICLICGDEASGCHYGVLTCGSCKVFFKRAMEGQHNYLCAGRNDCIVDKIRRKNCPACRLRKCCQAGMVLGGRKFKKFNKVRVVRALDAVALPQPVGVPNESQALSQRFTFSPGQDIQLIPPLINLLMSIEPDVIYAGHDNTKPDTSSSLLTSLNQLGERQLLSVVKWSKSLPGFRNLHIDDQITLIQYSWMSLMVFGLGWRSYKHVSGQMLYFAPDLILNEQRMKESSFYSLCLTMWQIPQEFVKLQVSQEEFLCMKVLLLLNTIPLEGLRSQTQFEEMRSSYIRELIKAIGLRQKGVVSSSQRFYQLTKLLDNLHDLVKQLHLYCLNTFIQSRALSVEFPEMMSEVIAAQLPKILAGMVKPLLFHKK
Procedure, shortened: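 Competition binding assay against progesterone receptor. Replicates vary by value: single experiments in triplicate; two experiments with triplicate determinations (with standard deviation); or at least three separate experiments in triplicate (mean ± SEM).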

Glucocorticoid receptor [2] = target: T2, Glucocorticoid receptor (Homo sapiens, UniProt P04150); test: Inhibition of transcriptional activation in CV-1 cells expressing glucocorticoid receptor; type: functional, cell-based
T2 sequence (P04150 whole entry): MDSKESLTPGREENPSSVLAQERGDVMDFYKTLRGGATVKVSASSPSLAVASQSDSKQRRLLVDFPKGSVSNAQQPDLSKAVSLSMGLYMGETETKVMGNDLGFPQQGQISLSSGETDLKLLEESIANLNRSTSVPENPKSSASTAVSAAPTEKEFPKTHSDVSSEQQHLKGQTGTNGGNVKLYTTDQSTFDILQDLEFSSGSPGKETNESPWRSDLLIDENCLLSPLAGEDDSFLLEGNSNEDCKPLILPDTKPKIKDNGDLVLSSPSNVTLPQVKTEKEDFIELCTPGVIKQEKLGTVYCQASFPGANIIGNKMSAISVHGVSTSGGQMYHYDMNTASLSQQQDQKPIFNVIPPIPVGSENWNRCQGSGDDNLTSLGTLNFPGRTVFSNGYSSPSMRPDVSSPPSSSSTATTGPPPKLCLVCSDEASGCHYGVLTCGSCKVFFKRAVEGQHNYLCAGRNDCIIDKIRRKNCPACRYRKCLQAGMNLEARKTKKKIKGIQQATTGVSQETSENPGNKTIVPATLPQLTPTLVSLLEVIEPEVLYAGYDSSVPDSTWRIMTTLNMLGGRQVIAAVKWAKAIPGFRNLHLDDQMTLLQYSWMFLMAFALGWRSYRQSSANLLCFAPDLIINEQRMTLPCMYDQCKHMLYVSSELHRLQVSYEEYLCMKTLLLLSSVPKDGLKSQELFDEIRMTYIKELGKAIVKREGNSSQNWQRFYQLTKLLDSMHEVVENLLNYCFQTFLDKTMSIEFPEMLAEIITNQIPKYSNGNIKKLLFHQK

Glucocorticoid receptor [3] = target: T2, Glucocorticoid receptor; test: Inhibition of transcriptional repression in CV-1 cells expressing glucocorticoid receptor; type: functional, cell-based
[4] = target: T1, Progesterone receptor (Homo sapiens); test: Transcriptional activation in cells expressing progesterone receptor isoform B compared to progesterone; type: functional
Progesterone receptor = target: T3, Progesterone receptor (Homo sapiens, UniProt P06401); test: Inhibition of transcriptional activation in cells expressing progesterone receptor isoform B; type: functional
T3 sequence (P06401 whole entry): T1 sequence (whole entry)

Cell line [5] = test: Effective concentration for transcriptional activation of aromatase in Human cell native protein assay; type: functional, cell-based
Cell line [6] = test: Effective concentration of compound for transcriptional repression of PGE-2 in Human cell native protein assay
Cell line [7] = test: Efficacy for transcriptional […] of PGE-2 in Human cell native protein assay expressed as percentage of the maximal response of Dexamethasone; type: functional
Cell line [8] = test: Efficacy for transcriptional activation of collagenase in Human cell native protein assay expressed as percentage of the maximal response of Dexamethasone; type: functional
Cell line [9] = test: Effective concentration of compound for transcriptional activation of TAT in Human cell native protein assay; type: functional, cell-based
Cell line [10] = test: Efficacy for transcriptional activation of aromatase in Human cell native protein assay expressed as percentage of the maximal response of Dexamethasone; type: functional
Cell line [11] = test: Effective concentration of compound for transcriptional repression of collagenase in Human cell native protein assay
Cell line [12] = test: Efficacy for transcriptional activation of TAT in Human cell native protein assay expressed as percentage of the maximal response of Dexamethasone; type: functional
Cell line [13] = test: Efficacy for transcriptional repression of osteocalcin in Human cell native protein assay expressed as percentage of the maximal response of Dexamethasone
Cell line [14] = test: Efficacy for transcriptional repression of IL-6 in Human cell native protein assay expressed as percentage of the maximal response of Dexamethasone; type: functional
Cell line [15] = test: Effective concentration of compound for transcriptional repression of IL-6 in Human cell native protein assay

Row | SMILES | Activity [1] | IC50 (Glucocorticoid receptor [2]) | IC50 (Glucocorticoid receptor [3]) | further results
1 | C=C1CCCCC1C1Oc2cccc(OC)c2-c2ccc3c(c21)C(C)=CC(C)(C)N3 (stereo unspecified) | > 5000 nM | > 5000 nM | 320 nM | 
2 | C=CC(C)C1Oc2cccc(OC)c2-c2ccc3c(c21)C(C)=CC(C)(C)N3 (stereo unspecified) | > 5000 nM | 110 nM | 40 nM | 
3 | COc1cccc2c1-c1ccc3c(c1C(CC1=CCCCC1)O2)C(C)=CC(C)(C)N3 (stereo unspecified) | > 5000 nM |  |  | 
4 | COc1cccc2c1-c1ccc3c(c1[C@@H]([C@@H]1C=C(C)CCC1)O2)C(C)=CC(C)(C)N3 | > 5000 nM | > 5000 nM | > 5000 nM | 
5 | C=CCC1Oc2cccc(OC)c2-c2ccc3c(c21)C(C)=CC(C)(C)N3 (stereo in doubt; 4a) [AL-43] |  | 33 nM | 13 nM | 
6 | CC/C=C\CC1Oc2cccc(OC)c2-c2ccc3c(c21)C(C)=CC(C)(C)N3 (stereo unspecified) | > 5000 nM | 89 nM | 88 nM | 
7 | C/C=C\CC1Oc2cccc(OC)c2-c2ccc3c(c21)C(C)=CC(C)(C)N3 (stereo unspecified) | 1200 nM | 39 nM | 23 nM | 
8 | C/C=C/CC1Oc2cccc(OC)c2-c2ccc3c(c21)C(C)=CC(C)(C)N3 (stereo unspecified) | 2100 nM | 150 nM | 38 nM | 
9 | COc1cccc2c1-c1ccc3c(c1C(C1/C=C\CCCCC1)O2)C(C)=CC(C)(C)N3 (stereo unspecified) | > 5000 nM |  |  | 
10 | COc1cccc2c1-c1ccc3c(c1C(CC=C(C)C)O2)C(C)=CC(C)(C)N3 (stereo unspecified) | 1600 nM | > 5000 nM | 23 nM | 
11 | COc1cccc2c1-c1ccc3c(c1C(C1C=C(C)CCC1)O2)C(C)=CC(C)(C)N3 (stereo unspecified) | 980 nM | 15 nM | 7 nM | 
12 | C=CCC1Oc2cccc(OC)c2-c2ccc3c(c21)C(C)=CC(C)(C)N3 (stereo in doubt; 4a) | 1800 nM |  |  | 
13 | COc1c(O)ccc2c1-c1ccc3c(c1[C@H]([C@H]1C=C(C)CCC1)O2)C(C)=CC(C)(C)N3 | 52 nM |  |  | Efficacy [4]: 190%; IC50 (Progesterone receptor): 210 nM
14 | COc1cccc2c1-c1ccc3c(c1C(CC=C1CCCC1)O2)C(C)=CC(C)(C)N3 (stereo unspecified) | > 5000 nM | > 5000 nM | 217 nM | 
15 | C=CCC1Oc2cccc(OC)c2-c2ccc3c(c21)C(C)=CC(C)(C)N3 (stereo in doubt; (-)4a) | 1300 nM |  |  | 
16 | C=C(CO)CC1Oc2cccc(OC)c2-c2ccc3c(c21)C(C)=CC(C)(C)N3 (stereo unspecified) | > 5000 nM | 310 nM | 141 nM | 
17 | COc1cccc2c1-c1ccc3c(c1[C@H]([C@H]1C=C(C)CCC1)O2)C(C)=CC(C)(C)N3 | 710 nM | 40 nM | 19 nM | EC50 (Cell line [5]): 640 nM; EC50 (Cell line [6]): 35 nM; Efficacy (Cell line [7]): 95%; Efficacy [4]: 13%; Efficacy (Cell line [8]): 89%; EC50 (Cell line [9]): 110 nM; Efficacy (Cell line [10]): 26%; EC50 (Cell line [11]): 32 nM; Efficacy (Cell line [12]): 49%; Efficacy (Cell line [13]): 38%; Efficacy (Cell line [14]): 82%; EC50 (Cell line [15]): 62 nM
18 | COc1cccc2c1-c1ccc3c(c1C(C1C=CCCC1)O2)C(C)=CC(C)(C)N3 (stereo unspecified) | 2400 nM | 13 nM | 21 nM | 
19 | C=CCC1Oc2cccc(OC)c2-c2ccc3c(c21)C(C)=CC(C)(C)N3 (stereo in doubt; (-)4a) [AL-43] |  | 14 nM | 6.9 nM | EC50 (Cell line [5]): 160 nM; Efficacy (Cell line [8]): 77%; EC50 (Cell line [9]): 40 nM; Efficacy (Cell line [10]): 82%; EC50 (Cell line [11]): 37 nM; Efficacy (Cell line [12]): 71%; Efficacy (Cell line [14]): 83%; EC50 (Cell line [15]): 30 nM
20 | COc1cccc2c1-c1ccc3c(c1C(C/C=C/CO)O2)C(C)=CC(C)(C)N3 (stereo unspecified) | > 5000 nM | > 5000 nM | 150 nM | 
21 | C=C(COC(C)=O)CC1Oc2cccc(OC)c2-c2ccc3c(c21)C(C)=CC(C)(C)N3 (stereo unspecified) | > 5000 nM | 310 nM | 141 nM | 
22 | C=C(C)CC1Oc2cccc(OC)c2-c2ccc3c(c21)C(C)=CC(C)(C)N3 (stereo unspecified) | > 5000 nM | 66 nM | 42 nM | 
23 | C=C(CC1Oc2cccc(OC)c2-c2ccc3c(c21)C(C)=CC(C)(C)N3)C(=O)OC (stereo unspecified) | > 5000 nM | > 5000 nM | > 5000 nM | 
24 | COC(=O)/C=C/CC1Oc2cccc(OC)c2-c2ccc3c(c21)C(C)=CC(C)(C)N3 (stereo unspecified) | > 5000 nM | 220 nM | 87 nM | 
25 | COc1cccc2c1-c1ccc3c(c1C(C1C=CCC1)O2)C(C)=CC(C)(C)N3 (stereo unspecified) | 2200 nM |  |  | 
26 | C=C(Br)CC1Oc2cccc(OC)c2-c2ccc3c(c21)C(C)=CC(C)(C)N3 (stereo unspecified) | > 5000 nM | 240 nM | 110 nM | 
27 | C=CC(C)(C)C1Oc2cccc(OC)c2-c2ccc3c(c21)C(C)=CC(C)(C)N3 (stereo unspecified) | > 5000 nM | > 5000 nM | > 5000 nM | 
28 | COc1cccc2c1-c1ccc3c(c1C(CC=C(F)F)O2)C(C)=CC(C)(C)N3 (stereo unspecified) | 2300 nM | 76 nM | 20 nM | 
29 | COc1cccc2c1-c1ccc3c(c1[C@@H]([C@H]1C=C(C)CCC1)O2)C(C)=CC(C)(C)N3 | > 5000 nM | > 5000 nM | 440 nM | 
30 | COc1cccc2c1-c1ccc3c(c1C(C1C=CCCCC1)O2)C(C)=CC(C)(C)N3 (stereo unspecified) | > 5000 nM |  |  | 
